This is an account of results in ChEMBL document CHEMBL1148584, “Effect of polyamine homologation on the transport and biological properties of heterocyclic amidines” (J Med Chem, 2006).

Each structure is given as a SMILES string. Where only a bound is given, the exact number is not on record here.

For data set [1], the system named is L1210. Kind of data set: Intracellular level of spermidine in L1210 cells in the presence of DFMO at 50 uM. It is filed as functional, cell-based. The settings on record: Mus musculus. The essentials:
(§1)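 L1210 cells in RPMI 1640/10% FCS with 2 mM aminoguanidine, seeded at 4 × 10⁴ cells/mL. Conjugate, with or without 5 mM DFMO, added at seeding; cells cultured 48 h, washed in cold NaCl, and extracted with 0.2 N HClO₄. Conjugate and free putrescine, spermidine and spermine quantified by ion-pair HPLC (UV 254 nm, fluorescence ex 345/em 455 nm); normalised to protein. Student's t-test, p<0.05.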

Data set [2] is described as follows: Selectivity for uptake CHO cell line over CHO-MG cell line at 50 uM. It is filed as functional, Cricetulus griseus. The essentials: (§2)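 Ratio of intracellular conjugate level in CHO over CHO-MG cells. Both lines were exposed to conjugate 24 h after seeding at 2 × 10⁵ cells/mL, for 24 h with 2 mM aminoguanidine in the medium. Levels were measured by ion-pair HPLC of perchloric extracts and normalised to protein (nmol/mg).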

Data set [3] concerns L1210. Kind of data set: Intracellular level of spermidine in L1210 cells in the absence of DFMO at 50 uM. It is filed as functional, cell-based. The conditions noted are these: Mus musculus. The method in brief: as §1
Data set [4] relates to CHO-MG. Kind of data set: Cellular uptake in CHO-MG cells at 50 uM. It is filed as ADME, cell-based, Cricetulus griseus. The conditions noted are these: chinese hamster. The method in brief: (§3)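 CHO (RPMI 1640, 10% FCS, 2 mM aminoguanidine) and CHO-MG (plus L-proline) cells seeded at 2 × 10⁵ cells/mL. Conjugate added 24 h after seeding and cells harvested 24 h later, then washed in cold 0.14 M NaCl and sonicated in 0.2 N HClO₄. Supernatant analysed by ion-pair reversed-phase HPLC (n-octanesulfonate), expressed as nmol/mg protein; mean ± SD of three determinations.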

Data set [5] relates to L1210. Kind of data set: Intracellular level of conjugate in L1210 cells in the absence of DFMO at 50 uM. It counts as functional, cell-based. The conditions noted are these: Mus musculus. The method in brief:
as §1

Data set [6] relates to L1210. Kind of data set: Intracellular level of putrescine in L1210 cells in the presence of DFMO at 50 uM. It counts as functional, cell-based. The conditions noted are these: Mus musculus. The method in brief: as §1
Data set [7] relates to L1210. Kind of data set: Intracellular level of spermine in L1210 cells in the presence of DFMO at 50 uM. The conditions noted are these: Mus musculus. It is filed as functional, cell-based. The essentials:
as §1

Data set [8] deals with CHO. Kind of data set: Cellular uptake in CHO cells at 50 uM. The conditions noted are these: chinese hamster. It is filed as ADME, cell-based, Cricetulus griseus. The essentials: as §3
For data set [9], the system named is L1210. Kind of data set: Intracellular level of putrescine in L1210 cells in the absence of DFMO at 50 uM. It is filed as functional, cell-based. The conditions noted are these: Mus musculus. The method in brief:
as §1

The subject of data set [10] is L1210. Kind of data set: Intracellular level of conjugate in L1210 cells in the presence of DFMO at 50 uM. It is filed as functional, cell-based. The settings on record: Mus musculus. The method in brief: as §1
The target of data set [11] is Phosphodiesterase 1 (Bos taurus, UniProt Q01061+P14100). Kind of data set: Inhibition of bovine calmodulin-activated cAMP dependent phosphodiesterase. It is filed as protein assay. The method in brief: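 Crude bovine heart PDE preparation containing calmodulin and Ca²⁺ (0.2 milliunit). Incubated 20 min at 37 °C with 0.1 mM [8-³H]cAMP and graded drug concentrations in 30 mM Tris-HCl, 3 mM MgSO₄, 0.6 mM AMP. Stopped with ZnSO₄; Ba(OH)₂ precipitated AMP with BaSO₄; supernatant radioactivity counted. IC50 is the concentration giving 50% inhibition.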

Data set [12] concerns L1210. Kind of data set: Intracellular level of spermine in L1210 cells in the absence of DFMO at 50 uM. The conditions noted are these: Mus musculus. It is filed as functional, cell-based. The method in brief:
as §1

Data set [13] has as its system CHO-MG. Kind of data set: Selectivity for uptake in CHO cell line over CHO-MG cell line at 10 uM. It counts as functional, cell-based. The conditions noted are these: Cricetulus griseus. The essentials:
as §2

The test system of data set [14] is CHO-MG. Kind of data set: Cellular uptake in CHO-MG cells at 10 uM. It is filed as ADME, cell-based, Cricetulus griseus. The settings on record: chinese hamster. The essentials: as §3
Data set [15] concerns L1210. Kind of data set: Intracellular level of conjugate in L1210 cells in the presence of DFMO at 10 uM. It is filed as functional, cell-based. The settings on record: Mus musculus. The method in brief: as §1
Data set [16] is described as follows: Selectivity for uptake in CHO cell line over CHO-MG cell line at 5 uM. It counts as functional, Cricetulus griseus. The method in brief:
as §2

The test system of data set [17] is CHO. Kind of data set: Cellular uptake in CHO cells at 10 uM. It counts as ADME, cell-based, Cricetulus griseus. The settings on record: chinese hamster. The essentials: as §3
Data set [18] concerns L1210. Kind of data set: Intracellular level of conjugate in L1210 cells in the absence of DFMO at 10 uM. The settings on record: Mus musculus. It is filed as functional, cell-based. The method in brief:
as §1

Data set [19] concerns L1210. Kind of data set: Intracellular level of spermine in L1210 cells in the presence of DFMO at 10 uM. It is filed as functional, cell-based. The settings on record: Mus musculus. The essentials: as §1
Data set [20] concerns L1210. Kind of data set: Intracellular level of putrescine in L1210 cells in the absence of DFMO at 10 uM. It counts as functional, cell-based. The settings on record: Mus musculus. The essentials: as §1
Data set [21] relates to CHO. Kind of data set: Cellular uptake in CHO cells at 5 uM. It counts as ADME, cell-based, Cricetulus griseus. The conditions noted are these: chinese hamster. The method in brief:
as §3

Data set [22] has as its system L1210. Kind of data set: Intracellular level of spermidine in L1210 cells in the presence of DFMO at 10 uM. It is filed as functional, cell-based. The conditions noted are these: Mus musculus. The essentials: as §1
For data set [23], the system named is L1210. Kind of data set: Intracellular level of spermidine in L1210 cells in the absence of DFMO at 10 uM. It counts as functional, cell-based. The settings on record: Mus musculus. The method in brief:
as §1

In data set [24] the test system is L1210. Kind of data set: Intracellular level of spermine in L1210 cells in the absence of DFMO at 10 uM. It counts as functional, cell-based. The conditions noted are these: Mus musculus. The essentials: as §1
The test system of data set [25] is CHO-MG. Kind of data set: Cellular uptake in CHO-MG cells at 5 uM. It counts as ADME, cell-based, Cricetulus griseus. The settings on record: chinese hamster. The essentials: as §3
For data set [26], the system named is L1210. Kind of data set: Intracellular level of conjugate in L1210 cells in the absence of DFMO at 25 uM. It is filed as functional, cell-based. The settings on record: Mus musculus. The method in brief:
as §1

Data set [27] relates to L1210. Kind of data set: Intracellular level of spermine in L1210 cells in the presence of DFMO at 25 uM. The settings on record: Mus musculus. It is filed as functional, cell-based. The method in brief:
as §1

The subject of data set [28] is CHO-MG. Kind of data set: Inhibition of cell growth in CHO-MG cells in the presence of DFMO. It is filed as functional, cell-based. The conditions noted are these: Cricetulus griseus. The essentials:
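L1210 cells seeded at 5 × 10⁴ cells/mL with conjugate added at seeding; CHO/CHO-MG plated at 2 × 10³ cells/mL with conjugate added after overnight (24 h). 5 mM DFMO added together with conjugate; medium contains 2 mM aminoguanidine. After 48 h, growth read by MTT formazan absorbance at 540 nm. IC50 is 50% growth inhibition; mean of three determinations.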

Data set [29] deals with L1210. Kind of data set: Intracellular level of conjugate in L1210 cells in the presence of DFMO at 25 uM. It is filed as functional, cell-based. The conditions noted are these: Mus musculus. The essentials: as §1
In data set [30] the test system is L1210. Kind of data set: Intracellular level of spermidine in L1210 cells in the presence of DFMO at 25 uM. It is filed as functional, cell-based. The settings on record: Mus musculus. The essentials:
as §1

Data set [31] deals with L1210. Kind of data set: Intracellular level of spermidine in L1210 cells in the absence of DFMO at 25 uM. It is filed as functional, cell-based. The settings on record: Mus musculus. The essentials:
as §1

The subject of data set [32] is L1210. Kind of data set: Intracellular level of putrescine in L1210 cells in the presence of DFMO at 25 uM. It is filed as functional, cell-based. The settings on record: Mus musculus. The method in brief: as §1
The test system of data set [33] is L1210. Kind of data set: Intracellular level of spermine in L1210 cells in the absence of DFMO at 25 uM. It is filed as functional, cell-based. The settings on record: Mus musculus. The essentials:
as §1

For data set [34], the system named is L1210. Kind of data set: Intracellular level of putrescine in L1210 cells in the absence of DFMO at 25 uM. It is filed as functional, cell-based. The conditions noted are these: Mus musculus. The method in brief: as §1

With `CNc1ccc(C2c3ccccc3N=C(NCCCCN)C2(C)C)cc1` (stereo not given), the Drug uptake was found to be 1.8 nmol/mg in data set [1]; 20 nmol/mg in [3]; 5.9 nmol/mg in data set [4]; 0.6 nmol/mg in [5]; 1 nmol/mg in data set [6]; 6.6 nmol/mg in data set [7]. Moreover, the Drug uptake was 5.3 nmol/mg in data set [8], 1.9 nmol/mg in [9], 0.33 nmol/mg in data set [10] and 8.6 nmol/mg in [12]. Moreover, in data set [2], the Selectivity ratio was 0.9. The compound also returned an IC50 in data set [11] of 373 µM.

Consider `NCCCCNC1=Nc2ccccc2CC1`, for which, in data set [13], the Ratio came to 5.7. For the same compound, the Drug uptake worked out at 0.37 nmol/mg in data set [14]; 0.34 nmol/mg in [15]; 2.1 nmol/mg in data set [17]; 0.26 nmol/mg in data set [18]; 16.5 nmol/mg in [19]; 1.8 nmol/mg in data set [20]. In addition, the Drug uptake is 1.2 nmol/mg in data set [21]; 0.94 nmol/mg in data set [22]; 21 nmol/mg in [23]; 12.5 nmol/mg in [24]; 0.26 nmol/mg in data set [25]. In addition, in data set [16], the Selectivity ratio came out at 4.6. Also, the IC50 in [11] is greater than 500 µM.

For `CNc1cccc2c1[C@H](C)C[C@]1(C)C(NCCCNCCCCN)=Nc3ccccc3[C@H]21`, in [2], the Selectivity ratio was 1. Further, the Drug uptake in data set [26] was determined as 1.2 nmol/mg; in data set [4], 1.2 nmol/mg; in data set [27] it was 8.9 nmol/mg; in data set [29] it was 1.3 nmol/mg; in [30], 1.5 nmol/mg; in [31], 24 nmol/mg. Also, the Drug uptake came out at 1.3 nmol/mg in data set [8], 0.02 nmol/mg in data set [32], 11 nmol/mg in data set [33] and 1 nmol/mg in data set [34]. For the same compound, the results for the half-inhibitory concentration (IC50) in data set [28] and in [11] were greater than 100 µM and 22 µM, respectively.

`NCCCNCCCCNCCCNC1=Nc2ccccc2CC1`: in [13], the Ratio amounted to 1.3. The Drug uptake in [14] turned out to be 0.022 nmol/mg; in data set [15], 2.4 nmol/mg; in data set [17], 0.029 nmol/mg; in [18], 1.5 nmol/mg; in [19], 13.9 nmol/mg; in data set [20], 0.33 nmol/mg. The Drug uptake in [21] is 0.029 nmol/mg; in data set [22] it was 4.2 nmol/mg; in data set [23] it was 8.1 nmol/mg; in data set [24], 13.9 nmol/mg; in [25] it was 0.029 nmol/mg. For the same compound, in data set [16], the Selectivity ratio is 1. Besides, in data set [11], the IC50 was greater than 500 µM.

With `CNc1ccc(C2c3ccccc3N=C(NCCCNCCCCN)C2(C)C)cc1` (stereo not given), the Drug uptake in [1] was determined as 2.4 nmol/mg; in [3], 15 nmol/mg; in data set [4], 1.7 nmol/mg; in [5], 0.77 nmol/mg; in data set [6], 0.08 nmol/mg; in data set [7] it was 8 nmol/mg. The Drug uptake in data set [8] is 1.2 nmol/mg; in data set [9], 1.1 nmol/mg; in data set [10], 0.62 nmol/mg; in data set [12] it was 9.2 nmol/mg. In addition, the Selectivity ratio in data set [2] turned out to be 0.7. This compound also yielded an IC50 in [11] of 64 µM.
